# From ChEMBL document CHEMBL4020842, “Discovery of N1-(4-((7-Cyclopentyl-6-(dimethylcarbamoyl)-7 H-pyrrolo[2,3- d]pyrimidin-2-yl)amino)phenyl)- N8-hydroxyoctanediamide as a Novel Inhibitor Targeting Cyclin-dependent Kinase 4/9 (CDK4/9) and Histone Deacetlyase1 (HDAC1) against Malignant Cancer” (J Med Chem, 2018)
# The source made the active and inactive calls. No cut-off for these calls is given here.
# Key:
# MDA-MB-231 [1] = experiment: Induction of apoptosis in human MDA-MB-231 cells assessed as necrotic cells at 10 uM after 48 hrs by annexin V-FITC/propidium iodide staining based flow cytometry (reference value: […]); assay type: functional
# Rattus norvegicus = experiment: Apparent volume of distribution at steady state in Sprague-Dawley rat at 20 mg/kg, po administered as single dose by HPLC analysis; assay type: ADME, organism-based; settings: in vivo
# Hep 3B2 [2] = experiment: Induction of apoptosis in human Hep3B cells assessed as caspase-3 cleavage after 48 hrs by Western blot method; assay type: functional, cell-based
# Outline: (§1)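 Cells were treated with or without compound and control for 48 h, then lysed. Bcl-2 and cleaved caspase 3 were assessed by Western blot.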
# [3] = target: CDK4/Cyclin D3 (Homo sapiens) (UniProt P11802+P30281); experiment: Inhibition of recombinant human full length N-terminal GST-tagged CDK4/Cyclin-D3 co-expressed in baculovirus infected sf21 cells at 1 uM using Rb substrate in presence of [gamma33P]ATP after 10 mins by scintillation counting method relative to control
# Hep 3B2 [4] = experiment: Induction of apoptosis in human Hep3B cells assessed as late apoptotic cells at 1 uM after 48 hrs by annexin V-FITC/propidium iodide staining based flow cytometry (reference value: 5.25%); assay type: functional
# HepG2 [5] = experiment: Induction of apoptosis in human HepG2 cells assessed as caspase-3 cleavage after 48 hrs by Western blot method; assay type: functional, cell-based; outline: as §1
# HepG2 [6] = experiment: Induction of apoptosis in human HepG2 cells assessed as late apoptotic cells at 10 uM after 48 hrs by annexin V-FITC/propidium iodide staining based flow cytometry (reference value: 0.64%); assay type: functional
# [7] = target: CDK9/cyclin T1 (Homo sapiens) (UniProt O60563+P50750); experiment: Inhibition of recombinant human full length C-terminal 6His-tagged CDK9/Cyclin-T1 co-expressed in baculovirus infected sf21 cells at 1 uM using PDKtide substrate in presence of [gamma33P]ATP after 10 mins by scintillation counting method relative to control
# Hep 3B2 [8] = experiment: Induction of apoptosis in human Hep3B cells assessed as early apoptotic cells at 5 uM after 48 hrs by annexin V-FITC/propidium iodide staining based flow cytometry (reference value: 1.91%); assay type: functional
# T47D [9] = experiment: Induction of apoptosis in human T47D cells after 48 hrs by annexin V-FITC/propidium iodide staining based flow cytometry; assay type: functional, cell-based
# NCI-H460 [10] = experiment: Induction of apoptosis in human NCI-H460 cells assessed as necrotic cells at 1 uM after 48 hrs by annexin V-FITC/propidium iodide staining based flow cytometry (reference value: 1.34%); assay type: functional
# CDK4/CDK9 (Homo sapiens) = CDK4/CDK9 (Homo sapiens) (UniProt P11802+P50750); experiment: Inhibition of CDK4/CDK9 in human MDA-MB-231 cells assessed as reduction in Rb phosphorylation at Ser807/811 residues at 1 uM after 48 hrs by Western blot method; assay type: cell-based
# Histone deacetylase 1 = Histone deacetylase 1 (Homo sapiens, UniProt Q13547); experiment: Inhibition of HDAC1 in human A549 cells assessed as increase in p53 phosphorylation at Ser15 residue at 1 to 5 uM after 48 hrs by Western blot method; assay type: cell-based
# MDA-MB-231 [11] = experiment: Induction of apoptosis in human MDA-MB-231 cells assessed as early apoptotic cells at 5 uM after 48 hrs by annexin V-FITC/propidium iodide staining based flow cytometry (reference value: 0.4%); assay type: functional
# T47D [12] = experiment: Induction of apoptosis in human T47D cells assessed as necrotic cells at 5 uM after 48 hrs by annexin V-FITC/propidium iodide staining based flow cytometry (reference value: 0.8%); assay type: functional
# [13] = Cmax in Sprague-Dawley rat at 20 mg/kg, po administered as single dose by HPLC analysis; assay type: ADME, organism-based; parameters: dose 20 mg/kg, route oral; settings: in vivo
# NCI-H460 [14] = experiment: Induction of apoptosis in human NCI-H460 cells assessed as live cells at 1 uM after 48 hrs by annexin V-FITC/propidium iodide staining based flow cytometry (reference value: 97.3%); assay type: functional
# MDA-MB-231 [15] = experiment: Downregulation of Cyclin-D1 protein expression in human MDA-MB-231 cells after 48 hrs by Western blot method; assay type: functional, cell-based
# Outline: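 Treated cells were lysed and CDK4 and cyclin D1 protein levels were assessed by Western blot.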
# CDK9/cyclin T1 = CDK9/cyclin T1 (Homo sapiens, UniProt P50750); experiment: Inhibition of recombinant human full length C-terminal 6His-tagged CDK9/Cyclin-T1 co-expressed in baculovirus infected sf21 cells using PDKtide substrate in presence of [gamma33P]ATP after 10 mins by scintillation counting method
# MDA-MB-231 [16] = experiment: Cell cycle arrest in human MDA-MB-231 cells assessed as decrease in S-phase at 625 nM after 24 hrs by propidium iodide staining based flow cytometry; assay type: functional
# Outline: (§2)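 Cells were exposed for 24 h to a range of concentrations (625 nM, 2.5 and 10 µM), with DMSO vehicle as control. They were then stained with propidium iodide and analysed by flow cytometry to obtain the percentages of cells in G0/G1, S and G2 phases.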
# HepG2 [17] = experiment: Induction of apoptosis in human HepG2 cells assessed as live cells at 10 uM after 48 hrs by annexin V-FITC/propidium iodide staining based flow cytometry (reference value: 96.7%); assay type: functional
# HepG2 [18] = experiment: Induction of apoptosis in human HepG2 cells after 48 hrs by annexin V-FITC/propidium iodide staining based flow cytometry; assay type: functional, cell-based
# MDA-MB-231 [19] = experiment: Induction of apoptosis in human MDA-MB-231 cells assessed as live cells at 10 uM after 48 hrs by annexin V-FITC/propidium iodide staining based flow cytometry (reference value: 98.1%); assay type: functional
# NCI-H460 [20] = experiment: Cell cycle arrest in human NCI-H460 cells assessed as accumulation at G0/G1 phase at 625 nM after 24 hrs by propidium iodide staining based flow cytometry; assay type: functional; outline: as §2
# MDA-MB-231 [21] = experiment: Induction of apoptosis in human MDA-MB-231 cells assessed as necrotic cells at 1 uM after 48 hrs by annexin V-FITC/propidium iodide staining based flow cytometry (reference value: […]); assay type: functional
# A549 = experiment: Induction of apoptosis in human A549 cells assessed as early apoptotic cells at 1 uM after 48 hrs by annexin V-FITC/propidium iodide staining based flow cytometry (reference value: 0.41%); assay type: functional
# T47D [22] = experiment: Induction of apoptosis in human T47D cells assessed as early apoptotic cells at 1 uM after 48 hrs by annexin V-FITC/propidium iodide staining based flow cytometry (reference value: 7.7%); assay type: functional
# NCI-H460 [23] = experiment: Induction of apoptosis in human NCI-H460 cells assessed as early apoptotic cells at 1 uM after 48 hrs by annexin V-FITC/propidium iodide staining based flow cytometry (reference value: 0.11%); assay type: functional
# T47D [24] = experiment: Induction of apoptosis in human T47D cells assessed as early apoptotic cells at 10 uM after 48 hrs by annexin V-FITC/propidium iodide staining based flow cytometry (reference value: 7.7%); assay type: functional
# Hep 3B2 [25] = experiment: Induction of apoptosis in human Hep3B cells assessed as live cells at 10 uM after 48 hrs by annexin V-FITC/propidium iodide staining based flow cytometry (reference value: 97.9%); assay type: functional
# MDA-MB-231 [26] = experiment: Induction of apoptosis in human MDA-MB-231 cells assessed as early apoptotic cells at 1 uM after 48 hrs by annexin V-FITC/propidium iodide staining based flow cytometry (reference value: 0.4%); assay type: functional
# [27] = Tmax in Sprague-Dawley rat at 20 mg/kg, ip administered as single dose by HPLC analysis; assay type: ADME, organism-based; settings: in vivo
# Chain of Histone deacetylase 1 (Q13547 whole entry): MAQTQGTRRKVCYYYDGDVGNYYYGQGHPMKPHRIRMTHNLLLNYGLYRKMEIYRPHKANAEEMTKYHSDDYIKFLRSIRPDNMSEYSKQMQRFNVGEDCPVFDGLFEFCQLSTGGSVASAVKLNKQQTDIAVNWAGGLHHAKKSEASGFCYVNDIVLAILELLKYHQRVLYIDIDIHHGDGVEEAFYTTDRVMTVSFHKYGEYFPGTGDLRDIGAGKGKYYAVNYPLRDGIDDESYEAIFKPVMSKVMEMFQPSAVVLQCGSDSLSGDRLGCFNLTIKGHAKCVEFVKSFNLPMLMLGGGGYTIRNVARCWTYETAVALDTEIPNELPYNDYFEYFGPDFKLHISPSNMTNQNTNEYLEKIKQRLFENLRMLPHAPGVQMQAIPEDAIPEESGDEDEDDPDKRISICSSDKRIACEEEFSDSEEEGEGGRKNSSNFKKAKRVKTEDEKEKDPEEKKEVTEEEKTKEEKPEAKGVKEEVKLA
# Chain of CDK4/CDK9 (Homo sapiens) (P11802 whole entry, looked up): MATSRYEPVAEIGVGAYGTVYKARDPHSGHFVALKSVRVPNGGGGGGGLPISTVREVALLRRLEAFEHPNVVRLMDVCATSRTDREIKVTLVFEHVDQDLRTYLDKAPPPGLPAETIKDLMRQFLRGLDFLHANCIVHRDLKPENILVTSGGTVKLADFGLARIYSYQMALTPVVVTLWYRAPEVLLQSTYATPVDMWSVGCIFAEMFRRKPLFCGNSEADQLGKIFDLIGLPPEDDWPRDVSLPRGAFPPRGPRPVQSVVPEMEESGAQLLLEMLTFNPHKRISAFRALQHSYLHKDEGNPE
# Chain of CDK4/CDK9 (Homo sapiens) (P50750 whole entry, looked up): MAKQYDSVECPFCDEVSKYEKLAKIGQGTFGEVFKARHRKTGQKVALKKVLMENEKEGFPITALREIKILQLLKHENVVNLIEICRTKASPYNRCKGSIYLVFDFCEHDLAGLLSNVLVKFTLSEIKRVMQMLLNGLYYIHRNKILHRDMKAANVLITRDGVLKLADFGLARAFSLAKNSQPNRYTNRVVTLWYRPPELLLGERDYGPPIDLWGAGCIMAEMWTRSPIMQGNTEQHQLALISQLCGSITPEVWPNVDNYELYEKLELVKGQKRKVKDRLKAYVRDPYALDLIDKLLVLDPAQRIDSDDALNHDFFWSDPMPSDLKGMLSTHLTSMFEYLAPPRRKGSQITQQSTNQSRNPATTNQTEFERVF
# Chain of CDK9/cyclin T1 (O60563 whole entry): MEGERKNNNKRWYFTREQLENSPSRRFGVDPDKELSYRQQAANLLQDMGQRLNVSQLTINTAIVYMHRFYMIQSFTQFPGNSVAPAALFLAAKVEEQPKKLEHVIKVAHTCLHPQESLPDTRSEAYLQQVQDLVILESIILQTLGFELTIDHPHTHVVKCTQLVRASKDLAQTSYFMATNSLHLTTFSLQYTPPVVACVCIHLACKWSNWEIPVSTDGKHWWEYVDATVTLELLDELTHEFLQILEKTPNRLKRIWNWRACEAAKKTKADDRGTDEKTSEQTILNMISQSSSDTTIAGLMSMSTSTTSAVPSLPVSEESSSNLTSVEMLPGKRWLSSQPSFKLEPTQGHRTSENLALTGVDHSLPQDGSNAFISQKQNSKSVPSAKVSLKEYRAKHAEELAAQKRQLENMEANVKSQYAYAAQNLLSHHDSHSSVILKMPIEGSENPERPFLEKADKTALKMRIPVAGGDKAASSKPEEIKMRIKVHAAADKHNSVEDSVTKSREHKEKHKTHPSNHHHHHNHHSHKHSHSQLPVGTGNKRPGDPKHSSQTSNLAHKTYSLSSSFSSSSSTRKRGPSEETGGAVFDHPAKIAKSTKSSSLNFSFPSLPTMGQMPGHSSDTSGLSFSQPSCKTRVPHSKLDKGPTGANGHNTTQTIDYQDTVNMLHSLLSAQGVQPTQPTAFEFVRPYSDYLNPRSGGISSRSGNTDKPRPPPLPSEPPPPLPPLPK
# Chain of CDK9/cyclin T1 (P50750 whole entry): as the sequence (P50750 whole entry, looked up) above
compound,measurement,setting,value
CN(C)C(=O)c1cc2cnc(Nc3ccc(NC(=O)CCCCCCC(=O)NO)cc3)nc2n1C1CCCC1,Activity,MDA-MB-231 [1],1.21%
same,Vdss(app),Rattus norvegicus,431.52 L/kg
same,Activity,Hep 3B2 [2],Active
same,inhibition,[3],101%
same,Activity,Hep 3B2 [4],7.09%
same,Activity,HepG2 [5],Active
same,Activity,HepG2 [6],11.7%
same,inhibition,[7],97%
same,Activity,Hep 3B2 [8],6.52%
same,Activity,T47D [9],Dose-dependent effect
same,Activity,NCI-H460 [10],1.25%
same,inhibition,CDK4/CDK9 (Homo sapiens),Active
same,inhibition,Histone deacetylase 1,Active
same,Activity,MDA-MB-231 [11],2.57%
same,Activity,T47D [12],0.82%
same,Cmax,[13],137 ng/mL
same,Activity,NCI-H460 [14],97%
same,Activity,MDA-MB-231 [15],Dose-dependent effect
same,IC50,CDK9/cyclin T1,9 nM
same,Activity,MDA-MB-231 [16],Active
same,Activity,HepG2 [17],73.3%
same,Activity,HepG2 [18],Dose-dependent effect
same,Activity,MDA-MB-231 [19],87.1%
same,Activity,NCI-H460 [20],Active
same,Activity,MDA-MB-231 [21],1.65%
same,Activity,A549,0.57%
same,Activity,T47D [22],4.5%
same,Activity,NCI-H460 [23],0.28%
same,Activity,T47D [24],37.1%
same,Activity,Hep 3B2 [25],72.8%
same,Activity,MDA-MB-231 [26],0.78%
same,Tmax,[27],15.7 min
